According to publication PMC2850055 (Analytical chemistry, 2009):
“Also recorded” adds a separate entry of the source. Starred links: 1 amine or outer side, 2 acyl side, 3 side chain; linkers in the order of their positions; H or OH if unused. Non-standard residues stand in square brackets, D forms with d. Residues, ends and D or L forms follow the SMILES beside them. *: point of attachment. X2 = CCC(=O)CC1CC(C)CC(C(=O)[*:2])N1[*:1]; X1 = CCCCCCCCC(C)C(=O)*; Aib = CC(C)(N)C(=O)O; X3 = CC(CN(C)CCO)N*

Tests used:
[1] = tested on: primary mouse astrocytes expressing endogenous AQP4; experiment: Calcein fluorescence quenching cell volume assay in primary mouse astrocytes; type: cell-based; settings: for alteration of water flux kinetics / cell volume regulation (RVI, RVD, shrinkage): 20 μM, 15 min incubation, osmotic shock
[2] = tested on: AQP1-expressing fibroblasts (2497 cells); experiment: Calcein fluorescence quenching cell volume assay in 2497 fibroblasts; type: cell-based, mouse; settings: 0.2 mM, 3 min preincubation, hyperosmotic challenge
In short: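 Mouse 2497 fibroblasts with endogenous AQP1 were grown in DMEM with 10% FBS at 37 °C. Cells were plated at 12 000 per well and assayed 24–48 h later at 80–85% confluence. They were loaded with 10 μM calcein-AM for 45 min at 37 °C and preincubated with the agent before the osmotic step. Fluorescence was read at ex 490/em 520 nm every 0.5 s: 15 s baseline, 35 s after hyperosmolar PBS (0.5 M NaCl), then 40 s after water. Shrinkage time constant came from an exponential fit.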

[3] = target: AQP4 (Rattus norvegicus, UniProt P47863); type: biochemical
Sequence of AQP4 (P47863 23-323): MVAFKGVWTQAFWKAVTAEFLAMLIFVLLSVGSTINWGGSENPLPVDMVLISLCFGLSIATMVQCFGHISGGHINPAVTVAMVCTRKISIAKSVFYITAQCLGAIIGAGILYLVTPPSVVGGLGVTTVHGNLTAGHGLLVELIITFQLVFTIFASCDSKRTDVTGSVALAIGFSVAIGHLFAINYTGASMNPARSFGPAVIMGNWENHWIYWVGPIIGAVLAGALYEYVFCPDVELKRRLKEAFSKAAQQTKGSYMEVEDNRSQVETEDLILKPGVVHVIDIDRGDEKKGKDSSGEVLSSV
In short: (§1)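 Plasma membrane vesicles from rat TNC1 cells were made by homogenisation in sucrose/EDTA/protease-inhibitor buffer (pH 7.2), a 4000g 15 min spin, then pelleting of the supernatant at 17 000g for 45 min. Vesicles at 0.5 mg protein/mL in 50 mM sucrose, 10 mM Tris-HCl pH 7.4 were preincubated 15 min with test compound. Stopped-flow mixing imposed a 250 mOsm inward sucrose gradient. Volume decrease was followed by 90° scatter at 530 nm, and time constant was computed.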

[4] = tested on: vesicles from TNC1-untransfected cells; experiment: Stopped-flow light scattering in vesicles from untransfected TNC1 cells; type: biochemical, rat; settings: 20 μM, data not shown
In short: as §1

[5] = target: T1, AQP1 (native, erythrocytes) (Rattus norvegicus, UniProt P29975); experiment: Stopped-flow light scattering water transport in erythrocytes; type: cell-based
T1 sequence (P29975 1-269): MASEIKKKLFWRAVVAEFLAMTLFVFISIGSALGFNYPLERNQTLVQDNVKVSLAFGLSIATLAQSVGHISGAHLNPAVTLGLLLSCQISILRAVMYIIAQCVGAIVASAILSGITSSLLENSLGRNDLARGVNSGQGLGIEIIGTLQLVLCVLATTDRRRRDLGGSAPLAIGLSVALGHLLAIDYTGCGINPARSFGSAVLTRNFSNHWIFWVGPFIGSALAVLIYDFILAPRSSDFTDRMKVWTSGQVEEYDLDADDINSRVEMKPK
In short: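 Erythrocytes came from heparinised Wistar rat blood, were washed three times in PBS (800g, 4 °C, 10 min) and used within 24 h. At 1% haematocrit in PBS they were preincubated 15 min with test compound, then stopped-flow mixed with equal-volume hyperosmolar PBS to give a 250 mOsm inward gradient. Shrinkage was recorded by light scattering at 600 nm at 12 °C.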

[6] = target: AQP4 (M23 isoform) in transfected TNC1 cells (Rattus norvegicus, UniProt P47863); experiment: Calcein fluorescence quenching cell volume assay in AQP4-transfected TNC1 cells; type: cell-based; settings: 20 uM
Sequence of AQP4 (M23 isoform) in transfected TNC1 cells (P47863 23-323): as the sequence (P47863 23-323) above
In short: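 Rat TNC1 astrocytoma cells were stably co-transfected with rat AQP4 M23 (aa23–323) cDNA and a puromycin-resistance vector, then maintained in 2 μg/mL puromycin. Cells were plated at 12 000 per well and loaded with 10 μM calcein-AM for 45 min at 37 °C. Test compound was given for 15 min at 20 μM final. Calcein fluorescence (490/520 nm) was recorded every 0.5 s through a hyperosmolar NaCl challenge and isosmotic restoration. Shrinkage time constant came from an exponential fit.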

## [Cl][Hg][Cl] [HgCl2, mercuric chloride]
[1]; astrocytes pretreated with 0.2 mM, 3 min
  effect on time course/kinetics of cell shrinkage: did not change significantly; also recorded: lack of effect
[2]
  reduction of the cell shrinkage rate: 52.7 ± 3%

## CCC[CH2][Sn]([CH2]CCC)([CH2]CCC)[O]c1cc(Cl)c(Cl)cc1Cl [NSC164914, tributyl-(2,4,5-trichlorophenoxy)stannane]
[1]
  alteration of water flux kinetics / cell volume regulation (RVI, RVD, shrinkage): affected shrinkage rate
[3]
  effect on AQP4: inhibitory effects
[4]
  reduction of shrinkage kinetics: no significant reduction
[5]
  effect on AQP1: inhibitory effects
[5]; 40 μM
  inhibition of the shrinkage rate: ~ 64%

## CCC[CH2][Pb]([Cl])([CH2]CCC)[CH2]CCC [NSC168597, tributyl-chloroplumbane]
[3]
  effect on AQP4: inhibitory effects
[5]
  effect on AQP1: inhibitory effects

## CCCCCCCCC(C)C(=O)N1CCCC1C(=O)N1C(CC(=O)CC)CC(C)CC1C(=O)NC(C)C(=O)NC(C)(C)C(=O)NC(C)(C)C(=O)NC(C(=O)NC(C)C(=O)NC(C)(C)C(=O)NC(C)(C)C(=O)NC(C)CN(C)CCO)C(C)CC (stereo not shown) [NSC301460, trichopolin] (X1-P[X2]A[Aib][Aib]IA[Aib][Aib]-X3; configuration not given here)
[1]
  alteration of water flux kinetics / cell volume regulation (RVI, RVD, shrinkage): affected shrinkage rate

## CCCCCn1cc2c3c(cccc31)C1C=C(C)CN(C)[C@@H]1C2.Cc1ccc(C(=O)OC(C(=O)O)C(OC(=O)c2ccc(C)cc2)C(=O)O)cc1 (stereo not shown) [NSC600681]
[6]
  AQP4-mediated cell shrinkage time constant: significantly longer

## COc1ccc(CCN2CCC(Nc3nc4ccccc4n3Cc3ccc(F)cc3)CC2)cc1 [astemizole]
[1]
  alteration of water flux kinetics / cell volume regulation (RVI, RVD, shrinkage): Altered cell volume regulation

## OCCN1CCN(CCCN2c3ccccc3Sc3ccc(C(F)(F)F)cc32)CC1 [fluphenazine]
[1]
  alteration of water flux kinetics / cell volume regulation (RVI, RVD, shrinkage): Altered cell volume regulation
